# Assay results pooled from the literature.
# Lines come from different studies, so protocols differ. pIC50: −log10 of the molar value.
# Effect on: enzyme activity
# Action: inhibitor
# KIT: Mast/stem cell growth factor receptor Kit (KIT, Homo sapiens, UniProt P10721)
# PIK3CD: Phosphatidylinositol 4,5-bisphosphate 3-kinase catalytic subunit delta isoform (PIK3CD, Homo sapiens, UniProt O00329)
Compound,target,technique,pIC50
Cc1n[nH]c2ccc3nc(-c4ccc(C(=O)NCCN(C)C)cc4F)c4c(c3c12)CCCCC4,KIT,,6.58
CN(C)C(=O)c1cc2cnc(Nc3cccc4c(=O)cc(N5CCOCC5)oc34)nc2n1C1CCCC1,PIK3CD,radiometric,< 5.00
CNC(=O)[C@H](Cc1c[nH]c2ccccc12)NC(=O)[C@@H](CC(=O)NO)CC(C)C,"Matrix metalloproteinase-14 (MMP14, Homo sapiens, UniProt P50281)",,8.86
CN(C)CCNC(=O)c1ccc(-c2nc3ccc4[nH]ncc4c3c3c2CCCCC3)cc1,KIT,,6.00
CN(C)C(=O)c1cc2cnc(Nc3ccc(-c4ccc5c(=O)cc(N6CCNCC6)oc5c4)cc3)nc2n1C1CCCC1,PIK3CD,radiometric,5.02
CC(C)c1cccc(C(C)C)c1N=C1C(=O)N(Cc2cccc(Cl)c2)c2ccccc21,PIK3CD,ADP detection,6.62
COc1ccc(-c2cc(=O)c3ccc(Nc4ncc5cc(C(=O)N(C)C)n(C6CCCC6)c5n4)cc3o2)cc1,PIK3CD,radiometric,5.01
O=C1Nc2ccccc2C1=Nc1cccc(Cl)c1,PIK3CD,ADP detection,7.08
CN(C)C(=O)c1cc2cnc(Nc3cncc(-c4ccc5c(=O)cc(N6CCOCC6)oc5c4)c3)nc2n1C1CCCC1,PIK3CD,radiometric,6.86
Cc1n[nH]c2ccc3nc(-c4ccc(C(=O)NCCN(C)C)cc4)c4c(c3c12)CCCCC4,KIT,,6.48
O=C1C(=Nc2ccccc2I)c2ccccc2N1Cc1ccc(Br)cc1,PIK3CD,ADP detection,6.86
CN(C)C(=O)c1cc2cnc(Nc3cc(C(=O)O)cc(-c4ccc5c(=O)cc(N6CCOCC6)oc5c4)c3)nc2n1C1CCCC1,PIK3CD,radiometric,6.14
COc1cc(N=C2C(=O)Nc3ccccc32)cc(OC)c1,PIK3CD,ADP detection,7.32
Cc1n[nH]c2ccc3nc(-c4ccc(C(=O)NCCN(C)C)cc4F)c4c(c3c12)CCCC4,KIT,,6.29
Cc1cccc(N=C2C(=O)N(Cc3ccccc3)c3ccccc32)c1,PIK3CD,ADP detection,7.66
CN(C)CCNC(=O)c1ccc(-c2nc3ccc4[nH]ncc4c3c3c2CCCC3)cc1,KIT,,< 6.00
O=C1Nc2ccc(I)cc2/C1=C/c1cc(Br)c(O)c(Br)c1,"Casein kinase II subunit alpha (CSNK2A1, Homo sapiens, UniProt P68400)",,6.50
CN(C)C(=O)c1cc2cnc(Nc3ccc(-c4cccc5c(=O)cc(N6CCOCC6)oc45)cn3)nc2n1C1CCCC1,PIK3CD,radiometric,5.62
O=C1Nc2ccccc2/C1=N\c1ccc(Cl)cc1,PIK3CD,ADP detection,6.12
O=C(NO)c1ccc(Cn2cnc3c(Nc4ccc(Cl)cc4)ncnc32)cc1,"RAC-beta serine/threonine-protein kinase (AKT2, Homo sapiens, UniProt P31751)",radiometric,< 4.70
